A selection: hits, their analogues and other compounds. The true share with any hit is near 3.1%.
Ecoli rRNA inh = selective bacterial rRNA inhibition in E. coli; hit rate 1.6% among 350,000; GFP signal change (wild-type ribosome), % (test concentration not listed); E. coli WT GFP vs humanized-ribosome RFP mutants, fluorescence, 24 h; stronger effect = lower value; DMSO median 0, no signal -100;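 active = significant combined selectivity score with lowered wild-type GFP, culture density cut under 30%, mutant RFP and density less affected; inactive = any of these conditions unmet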
Cneo AK release = causes C. neoformans cell lysis | hit rate 0.2% among 360,000 | adenylate kinase release luminescence, 4 h; normalised: neutral wells 0, clomiphene wells 100 | lysis activity, % at 15 µM;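 active = mean lysis activity across replicates of at least 80%, whatever share of replicates individually reach that level; inactive = mean lysis activity below 80%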
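Material: C. neoformans cells; Schedule: 4 h static compound exposure, 37 °C, read 1 h post-reagent; Measured by: adenylate kinase release luminescence; Read-out: signal increase indicating cell lysis; Controls: Clomiphene as positive lysis control.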
miR-122 sensor = inhibitors of miR-122 in Huh7 cells | Huh7 miR-122 Renilla luciferase sensor, 48 h; neutral wells = 0, positive control = 100 | activation (reporter increase), % at 12.5 µM | hit rate 0.3% among 340,000 | AID 602342;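 active = mean replicate activation score at least 90 and every replicate individually at or above 90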;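 also: higher luciferase means less miR-122 activity so hits act as miR-122 inhibitors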
DENV2 CPE rescue = DENV2-induced cell death inhibition. AID 651640. CPE inhibition, % at 9.99 µM. hit rate 1.7% among 350,000. DENV2-infected cells, cytopathic effect rescue, plate reader; in the data active = CPE inhibition above about 20%, passing the limit was not always enough; tested in BHK-21 cells;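 also: 0% = median of neutral control wells and 100% = median of positive control wells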
E-sel inducer = induces E-selectin expression in human endothelial cells. P16581. HUVEC E-selectin immunofluorescence imaging; normalized: neutral wells 0, TNF-alpha wells 100. activation, % at 7.58 µM. hit rate 0.37% among 260,000;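 active = mean E-selectin-positive cell signal at least 10% of the positive control, reached in at least 60% of replicates, without over 20% cell loss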
Target sequence (P16581 whole entry, looked up): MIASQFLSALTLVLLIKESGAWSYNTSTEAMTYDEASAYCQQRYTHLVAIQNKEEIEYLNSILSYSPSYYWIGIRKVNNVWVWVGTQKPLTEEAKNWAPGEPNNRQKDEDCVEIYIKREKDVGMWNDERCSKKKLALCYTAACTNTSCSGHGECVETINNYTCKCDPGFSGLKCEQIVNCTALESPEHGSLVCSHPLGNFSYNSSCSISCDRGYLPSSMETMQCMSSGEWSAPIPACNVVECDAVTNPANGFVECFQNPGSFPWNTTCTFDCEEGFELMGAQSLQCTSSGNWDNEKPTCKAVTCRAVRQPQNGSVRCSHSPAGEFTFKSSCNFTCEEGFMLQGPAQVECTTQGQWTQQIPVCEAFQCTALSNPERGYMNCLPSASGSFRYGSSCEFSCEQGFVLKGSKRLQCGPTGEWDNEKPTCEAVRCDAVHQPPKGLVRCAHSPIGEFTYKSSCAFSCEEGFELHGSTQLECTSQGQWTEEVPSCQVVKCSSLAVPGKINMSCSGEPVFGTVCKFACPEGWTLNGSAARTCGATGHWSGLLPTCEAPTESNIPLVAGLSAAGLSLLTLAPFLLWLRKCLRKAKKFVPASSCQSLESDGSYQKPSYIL
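Test system: HUVEC | Signal: Immunofluorescence imaging | Read-out: Percent E-selectin-positive cells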
Starred values were filed as active, the others as inactive; ? = inconclusive; · = no result given; [ ] = dose if it differs, or a comment.

SMILES	Ecoli rRNA inh	Cneo AK release	miR-122 sensor	DENV2 CPE rescue	E-sel inducer
CNC[C@H]1Oc2c(NC(C)=O)cccc2C(=O)N(C)C[C@H]1C	-1	·	·	·	·
CC(C)(C)[C@@H]1C=C(C(=O)N2CCCCCCC2)O[C@H](OCc2ccc(CO)cc2)C1	·	-1	·	?	·
COc1ccccc1C(=O)Nc1c(C(=O)N(CCN(C)C)Cc2ccco2)oc2ccccc12	-40*	3	-3	4	·
C[C@@H]1CCCCO[C@H](CN(C)Cc2ccc(Cl)c(Cl)c2)[C@H](C)CN([C@@H](C)CO)C(=O)c2cc(NS(=O)(=O)c3ccc(F)cc3)ccc2O1	-4	·	·	-8	0
OC[C@H]1[C@@H](c2ccc(-c3cccnc3)cc2)[C@@H]2CN(CC3CCOCC3)CCCCN12	·	-2	5[16.7 µM]	-6	·
COc1ccc(NC(=O)Nc2ccc3c(c2)C(=O)N([C@@H](C)CO)C[C@@H](C)[C@H](CN(C)S(=O)(=O)c2ccccc2)OCCCC[C@@H](C)O3)cc1	-3	-11	-1[16.7 µM]	15	·
C[C@H]1CN([C@@H](C)CO)C(=O)c2cccc(NC(=O)Nc3ccc4c(c3)OCO4)c2O[C@H]1CN(C)Cc1ccc2c(c1)OCO2	2	-7	5[16.7 µM]	27*	1
C[C@@H]1CCCCO[C@H](CN(C)C(=O)CCCN(C)C)[C@@H](C)CN([C@H](C)CO)C(=O)c2cc(NC(=O)CCCN(C)C)ccc2O1	4	·	·	20*	·
C[C@H](CO)N1C[C@H](C)[C@@H](CN(C)CC2CC2)Oc2cc(C#CC(C)(C)O)ccc2S1(=O)=O	4	-2	-5[16.7 µM]	0	1
C[C@@H]1CN([C@H](C)CO)C(=O)c2cc(NC(=O)Nc3ccccc3)ccc2O[C@@H](C)CCCCO[C@@H]1CN(C)C(=O)C1CCCCC1	·	0	1[16.7 µM]	71*	·
O=C(COC(=O)/C=C/c1ccc(OC(F)F)cc1)NC1CCCCCC1	-18*	-1	-6	17	0
COc1ccc(NC(=O)Nc2cccc3c2O[C@H](CN(C)Cc2ccccc2)[C@H](C)CN([C@H](C)CO)C3=O)cc1	0	39	2[16.7 µM]	30*	0
CN1c2ccccc2-c2nc3ccccc3n2C1c1ccccn1 (stereo not drawn)	·	0	11	·	·
COc1ccc2c3c([nH]c2c1)[C@@H](CO)N(Cc1ccc(F)cc1)CC31CN(C(=O)NC(C)C)C1	-2	·	·	93*	-1
CCCCCCN1C[C@H](n2cc(-c3ccc(F)cc3)nn2)[C@@H](O)C[C@@H]1c1ccccc1	3	0	3	93*	0
C[C@@H]1CN([C@H](C)CO)C(=O)c2cc(C3=CCCC3)cnc2O[C@H]1CN(C)C(=O)C1CCOCC1	1	-2	-7[16.7 µM]	38*	0
CCSc1nnc(-c2cc(Br)ccc2N=Cc2c(C)[nH]n(-c3ccccc3)c2=O)c(=O)[nH]1	-1	·	·	3	·
CCN(CC)S(=O)(=O)c1ccc(N2CCOCC2)c(NC(=O)c2cc(C)cc(C)c2)c1	·	0	·	·	0
CC(/C=C1\SC(=S)N(NS(=O)(=O)c2ccc(C)cc2)C1=O)=C\c1ccccc1	-29	-3	0	?	0
Cc1ccccc1OCC(=O)Nc1ccc2[nH]ncc2c1	-21*	0	-4	-2	·
O=C(O)c1ccc(NS(=O)(=O)c2cccc3cccnc23)cc1	8	4	5	-2	·
CCN(c1ccccc1)S(=O)(=O)c1ccc(Cl)nc1	5	·	-2	-2	-4
O=C([C@@H]1[C@@H](CO)[C@@H]2Cn3c(cccc3=O)[C@@H]2N1CCC(F)(F)F)N1CCCCC1	4	102*	·	-20	0
O=C(CNC(=O)N1CC(=O)Nc2ccccc21)NCc1ccc(F)cc1	-4	0	0	113*	4
COc1ccc(CN(C)C[C@H]2OCCCC[C@@H](C)Oc3ccc(NS(=O)(=O)c4cccs4)cc3C(=O)N([C@@H](C)CO)C[C@H]2C)cc1	1	52	-13[16.7 µM]	8	0
SMILES	Ecoli rRNA inh	Cneo AK release	miR-122 sensor	DENV2 CPE rescue	E-sel inducer
C[C@H]1CN([C@@H](C)CO)C(=O)c2cc(C#CCN(C)C)cnc2O[C@@H]1CN(C)C(=O)Nc1cccc(F)c1	4	113*	-7[16.7 µM]	-8	0
COCC#Cc1ccc([C@@H]2[C@@H](CO)N3CCCCN(S(=O)(=O)c4ccccc4F)C[C@@H]23)cc1	·	2	-11[16.7 µM]	21*	·
COc1ccc(CCC2(C)NC(=O)N(C(C)C(=O)N3c4ccccc4CC3C)C2=O)cc1 (stereo not drawn)	-18*	-1	·	-1	·
C[C@@H]1CCCCO[C@@H](CN(C)S(=O)(=O)c2ccc(Cl)cc2)[C@H](C)CN([C@H](C)CO)C(=O)c2cc(NC(=O)Nc3ccc4c(c3)OCO4)ccc2O1	-1	38	-3[16.7 µM]	6	0
Cc1ccc(S(=O)(=O)Nc2cc(-c3ccccc3)nn2C)cc1Cl	-27	-3	6	4	53*
COc1ccc2c3c(n(C)c2c1)[C@@H](CO)N(C(=O)Nc1ccc(F)cc1)CC31CN(C(=O)c2cccnc2)C1	-4	·	·	-6	0
COc1ccc(NC(=O)N(C)C[C@H]2OCCCC[C@@H](C)Oc3ccc(NC(=O)Nc4ccc5c(c4)OCO5)cc3C(=O)N([C@@H](C)CO)C[C@H]2C)cc1	-3	2	13[16.7 µM]	70*	0
COC(=O)C1=C(C)N(Cc2ccccc2)C(=S)N[C@H]1c1ccccc1	-25	7	7	-11	0
COc1ccc2c3c(n(C)c2c1)[C@@H](CO)N(C)CC31CN(C(=O)c2ccccc2F)C1	-2	·	·	1	0
COc1ccccc1C(=O)Nc1ccc2c(c1)C(=O)N(C)C[C@@H](OC)[C@@H](C)CN[C@@H](C)CO2	1	-1	-9[16.7 µM]	11	0
CCCC(=O)NC(c1ccccc1)c1c(O)ccc2ccccc12 (stereo not drawn)	-28	0	0	0	0
CCCN(C)C[C@H]1OCCCC[C@H](C)Oc2ccc(NS(=O)(=O)c3ccc(F)cc3)cc2C(=O)N([C@@H](C)CO)C[C@@H]1C	1	5	1[16.7 µM]	?	2
O=C(CCCCCN1C(=O)[C@@H]2Cc3ccccc3CN2C1=O)Nc1cccc(F)c1	-35*	1	·	10	4
CC(=O)N1N=C2c3ccccc3CCC2C1c1ccc(F)cc1 (stereo not drawn)	-44	0	5	-6	·
O/N=C/c1ccc2cccc(OCc3ccccc3)c2n1	-29*	1	3	1	0
CCC(=O)N(C)C[C@@H]1Oc2cc(C3=CCCCC3)ccc2S(=O)(=O)N([C@@H](C)CO)C[C@H]1C	-1	·	8[16.7 µM]	·	-1
CN1C(=O)c2cc(NS(C)(=O)=O)ccc2OC[C@@H]2O[C@@H](CC(=O)O)CC[C@H]21	0	83*	2[16.7 µM]	-11	0
CCOC(=O)Cn1c(=N)n(CCOc2ccc(Br)cc2)c2ccccc21	-48*	3	5	3	0

Screening data as filed in PubChem.
